Reference: ChEMBL document CHEMBL2384997, “2-(1H-Pyrazol-4-yl)acetic acids as CRTh2 antagonists” (Bioorg Med Chem Lett, 2013)
Values after ≈ are worked out from the molar mass of the structure shown.

What was measured:
[1] = target: T1, Prostaglandin D2 receptor 2 (Homo sapiens, UniProt Q9Y5Y4); assay: Antagonist activity at CRTh2 receptor (unknown origin) overexpressed in CHOK1 cell membranes assessed as inhibition of [35S]-GTPgammaS binding preincubated for 1 hr followed by 50 nM PGD2 and 0.1 nM [35S]-GTPgammaS addition measured after 2 hrs by liquid scintillation counting analysis; type: functional, CHO-K1
T1 sequence (Q9Y5Y4 whole entry): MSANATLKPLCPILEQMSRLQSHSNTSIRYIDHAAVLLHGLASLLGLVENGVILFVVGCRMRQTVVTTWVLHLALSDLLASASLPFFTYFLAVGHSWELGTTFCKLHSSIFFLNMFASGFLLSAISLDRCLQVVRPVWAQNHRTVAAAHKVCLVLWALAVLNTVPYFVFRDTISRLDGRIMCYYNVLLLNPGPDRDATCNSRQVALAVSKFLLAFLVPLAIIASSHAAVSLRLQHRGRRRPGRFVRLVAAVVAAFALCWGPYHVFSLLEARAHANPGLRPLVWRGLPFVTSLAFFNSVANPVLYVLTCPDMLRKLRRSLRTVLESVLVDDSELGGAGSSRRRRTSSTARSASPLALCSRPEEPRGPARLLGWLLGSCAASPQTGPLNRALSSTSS

[2] = target: T2, Thromboxane A2 receptor (Homo sapiens) (UniProt P21731); assay: Inhibition of thromboxane A2 receptor (unknown origin) at 10 uM relative to control
T2 sequence (whole entry): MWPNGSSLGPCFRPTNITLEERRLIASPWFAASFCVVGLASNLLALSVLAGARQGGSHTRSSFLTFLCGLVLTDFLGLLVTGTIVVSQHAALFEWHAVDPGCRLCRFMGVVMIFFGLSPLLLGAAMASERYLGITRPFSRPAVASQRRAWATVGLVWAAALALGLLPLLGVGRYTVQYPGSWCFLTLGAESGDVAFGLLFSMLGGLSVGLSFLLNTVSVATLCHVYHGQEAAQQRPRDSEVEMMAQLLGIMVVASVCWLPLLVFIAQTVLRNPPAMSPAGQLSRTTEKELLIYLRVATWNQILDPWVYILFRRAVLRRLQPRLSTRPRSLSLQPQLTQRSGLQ

[3] = target: T3, Prostaglandin D2 receptor (Homo sapiens) (UniProt Q13258); assay: Inhibition of DP1 receptor (unknown origin) at 10 uM relative to control
T3 sequence (whole entry): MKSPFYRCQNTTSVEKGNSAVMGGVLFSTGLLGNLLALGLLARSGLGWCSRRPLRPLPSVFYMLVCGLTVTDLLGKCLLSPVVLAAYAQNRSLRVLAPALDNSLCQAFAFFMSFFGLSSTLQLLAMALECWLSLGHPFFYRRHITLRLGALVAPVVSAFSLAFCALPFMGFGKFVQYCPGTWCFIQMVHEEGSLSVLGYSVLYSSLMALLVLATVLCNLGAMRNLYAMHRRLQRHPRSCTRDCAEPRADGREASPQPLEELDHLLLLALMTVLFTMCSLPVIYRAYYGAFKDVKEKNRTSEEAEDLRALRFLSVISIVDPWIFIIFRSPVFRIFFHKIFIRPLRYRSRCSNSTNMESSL

[4] = Oral bioavailability in rat at 10 mg/kg; type: ADME, organism-based; conditions: in vivo
[5] = Volume of distribution at steady state in rat at 1 mg/kg, iv; type: ADME, organism-based; parameters: dose 1 mg/kg, route intravenous; conditions: in vivo, read-out: Vdss
[6] = Clearance in rat at 1 mg/kg, iv; type: ADME, organism-based; parameters: dose 1 mg/kg, route intravenous; conditions: in vivo
[7] = Terminal half life in rat at 1 mg/kg, iv; type: ADME, organism-based; parameters: dose 1 mg/kg, route intravenous; conditions: in vivo, read-out: beta t1/2 (converted)
[8] = AUC ( 0 to 24 hrs) in rat at 1 mg/kg, iv; type: ADME, organism-based; parameters: time < 24 hr, dose 1 mg/kg, route intravenous; conditions: plasma
[9] = Plasma protein binding in human by rapid equilibrium dialysis method; type: ADME, cell-free; conditions: read-out: PPB
Summary of the method: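 Protein binding by equilibrium dialysis; human plasma diluted to 10%.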

[10] = Plasma protein binding in rat by rapid equilibrium dialysis method; type: ADME, cell-free; conditions: read-out: PPB (converted)
[11] = Lipophilicity , log D of the compound at pH 7.4 by shake-flask method; type: physicochemical; conditions: buffer
Summary of the method: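 logD at pH 7.4 by shake-flask.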

[12] = Solubility of the compound at pH 1; type: physicochemical; conditions: buffer
[13] = Solubility of the compound at pH 7.4; type: physicochemical; conditions: buffer
[14] = Dissociation constant, pKa of the compound by potentiometric method; type: physicochemical
Summary of the method: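 pKa determined potentiometrically.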

[15] = Apparent permeability from apical to basolateral side in human Caco2 cells; type: ADME, cell-based; conditions: Caco-2
[16] = Apparent permeability from basolateral to apical side in human Caco2 cells; type: ADME, cell-based; conditions: Caco-2
[17] = target: T4, Prostaglandin D2 receptor 2 (Homo sapiens) (UniProt Q9Y5Y4); conditions: CHO-K1
T4 sequence (whole entry): T1 sequence (Q9Y5Y4 whole entry)

[18] = Volume of distribution at steady state in rat at 0.5 mg/kg, iv; type: ADME, organism-based; parameters: dose 0.5 mg/kg, route intravenous; conditions: in vivo, read-out: Vdss
[19] = Oral bioavailability in rat at 1 mg/kg; type: ADME, organism-based; conditions: in vivo
[20] = Half life in rat at 0.5 mg/kg, iv; type: ADME, organism-based; parameters: dose 0.5 mg/kg, route intravenous; conditions: in vivo
[21] = Clearance in rat at 0.5 mg/kg, iv; type: ADME, organism-based; parameters: dose 0.5 mg/kg, route intravenous; conditions: in vivo
[22] = AUC ( 0 to 24 hrs) in rat at 0.5 mg/kg, iv; type: ADME, organism-based; parameters: time < 24 hr, dose 0.5 mg/kg, route intravenous; conditions: plasma
[23] = target: T4, Prostaglandin D2 receptor 2 (Homo sapiens); assay: Ratio of IC50 for CRTh2 receptor in human whole blood assessed as inhibition of PGD2-induced eosinophil shape change to IC50 for CRTh2 receptor (unknown origin) overexpressed in CHOK1 cells assessed as inhibition of [35S]-GTPgammaS binding; type: functional, cell-based; conditions: CHO-K1
[24] = target: T1, Prostaglandin D2 receptor 2; assay: Antagonist activity at CRTh2 receptor overexpressed in CHOK1 cell membranes assessed as inhibition of [35S]-GTPgammaS binding in presence of 1% human serum albumin

Cc1c(CC(=O)O)c(-c2ccccc2)nn1Cc1ccccc1S(=O)(=O)N(C)C
IC50 ([1]; read-out: IC50): 0.85 µM

Cc1c(CC(=O)O)c(-c2ccccc2)nn1CC1CCCN1S(=O)(=O)c1ccccc1 (stereo not drawn)
IC50 ([1]; cho-k1): Not Active

COc1ccc(S(=O)(=O)c2ccc(F)cc2)c(Cn2nc(-c3ccccc3)c(CC(=O)O)c2C)c1
IC50 ([1]; read-out: IC50): 0.036 µM

Cc1c(CC(=O)O)c(-c2ccccc2)nn1Cc1ccc(F)cc1S(=O)(=O)N1CCNCC1
IC50 ([1]; read-out: IC50): 5 µM

Cc1c(CC(=O)O)c(-c2ccc(O)nc2)nn1C(c1ccc(F)cc1)c1ccc(F)cc1
IC50 ([1]; cho-k1): Not Active

Cc1nn(Cc2ccc(S(C)(=O)=O)cc2)c(C)c1CC(=O)O
IC50 ([1]; read-out: IC50): 5 µM

COc1c(CC(=O)O)c(C)nn1-c1cccc(NC(=O)[C@H]2C[C@@H]2c2ccccc2)c1
IC50 ([1]; read-out: IC50): 1.6 µM

Cc1c(CC(=O)O)c(-c2ccccc2)nn1Cc1ccccc1S(=O)(=O)c1ccccc1
inhibition [2]: < 40%
inhibition [3]: < 40%
bioavailability [4]: 73%
Vd [5]: 1.6 L/kg
clearance [6]: 0.51 L/h/kg
half-life [7]: 288 min
AUC(0-t) at 24 h [8]: 1.96 µg·h/mL
fraction unbound [9]: < 0.001
fraction unbound [10]: 0.012
logD [11]: 0.7
solubility [12]: 0.003 mg/mL (≈ 6.72 µM)
solubility [13]: 0.95 mg/mL (≈ 2130 µM)
pKa [14]: 4.2
Papp A→B [15]: 130 nm/s
Papp B→A [16]: 170 nm/s
IC50 ([1]; read-out: IC50): 0.007 µM
T1/2 [17]: 12 min

Cc1nn(-c2cccc(NC(=O)[C@H]3C[C@@H]3c3ccccc3)c2)c(C)c1CC(=O)O
Vd [18]: 0.14 L/kg
bioavailability [19]: 12%
half-life [20]: 78 min
clearance [21]: 0.15 L/h/kg
logD [11]: 0.9
AUC(0-t) at 24 h [22]: 3.36 µg·h/mL
solubility [12]: 0.5 mg/mL (≈ 1280 µM)
solubility [13]: 0.8 mg/mL (≈ 2050 µM)
pKa [14]: 4.2
Papp A→B [15]: 30 nm/s
Papp B→A [16]: 60 nm/s
Ratio IC50 [23]: 10
IC50 ([1]; read-out: IC50): 0.23 µM

Cc1c(CC(=O)O)c(-c2ccccc2)nn1Cc1ccccc1Oc1ccccc1
inhibition [2]: < 40%
inhibition [3]: < 40%
IC50 ([1]; read-out: IC50): 2 µM

Cc1c(CC(=O)O)c(-c2ccccc2)nn1Cc1ccccc1CS(=O)(=O)c1ccccc1
IC50 ([1]; read-out: IC50): 0.49 µM

Cc1c(CC(=O)O)c(-c2ccccc2)nn1C(c1ccc(F)cc1)c1ccc(S(C)(=O)=O)cc1 (stereo not drawn)
IC50 ([1]; read-out: IC50): 5 µM

Cc1c(CC(=O)O)c(-c2ccccc2)nn1S(=O)(=O)c1ccc(Cl)c(Cl)c1
IC50 ([1]; read-out: IC50): 1.6 µM

Cc1c(CC(=O)O)c(-c2ccccc2)nn1Cc1ccc(S(C)(=O)=O)cc1
IC50 ([1]; cho-k1): Not Active

Cc1c(CC(=O)O)c(-c2ccccc2)nn1Cc1ccccc1-c1ccccc1
IC50 ([1]; read-out: IC50): 5 µM

Cc1c(CC(=O)O)c(-c2ccccc2)nn1Cc1ccccc1Cc1ccccc1
inhibition [2]: < 40%
inhibition [3]: < 40%
IC50 ([1]; read-out: IC50): 0.1 µM

Cc1c(CC(=O)O)c(-c2ccnc(F)c2)nn1C(c1ccc(F)cc1)c1ccc(F)cc1
IC50 ([1]; read-out: IC50): 0.31 µM

Cc1c(CC(=O)O)c(-c2ccccc2)nn1-c1ccnc2ccccc12
IC50 ([1]; read-out: IC50): 5 µM

O=C(O)Cc1cn(C(c2ccc(F)cc2)c2ccc(F)cc2)nc1-c1ccncc1
IC50 ([1]; read-out: IC50): 0.29 µM

Cc1nn(Cc2ccc3ccccc3n2)c(C)c1CC(=O)O
IC50 ([1]; read-out: IC50): > 5 µM

Cc1c(CC(=O)O)c(-c2ccccc2)nn1C(C)c1ccccc1S(=O)(=O)c1ccccc1 (stereo not drawn)
IC50 ([1]; read-out: IC50): 2.9 µM

Cc1nn(Cc2ccccc2S(=O)(=O)c2ccccc2)c(C)c1CC(=O)O
inhibition [2]: < 40%
inhibition [3]: < 40%
IC50 ([1]; read-out: IC50): 0.081 µM
T1/2 [17]: 2 min

Cc1c(CC(=O)O)c(-c2ccccc2)nn1C(c1ccc(F)cc1)c1ccc(F)cc1
IC50 ([1]; read-out: IC50): 1.1 µM

Cc1c(CC(=O)O)c(-c2ccccc2)nn1Cc1ccc2ccccc2n1
IC50 ([1]; read-out: IC50): 0.87 µM

Cc1c(CC(=O)O)c(-c2ccncc2)nn1Cc1ccc(F)cc1
IC50 ([1]; read-out: IC50): 1.9 µM

Cc1c(Cc2ccccc2S(=O)(=O)c2ccccc2)c2cc(F)ccc2n1CC(=O)O
IC50 ([1]; read-out: IC50): 0.016 µM

Cc1c(CC(=O)O)c(-c2ccccc2)nn1Cc1ccccc1C(=O)c1ccccc1
IC50 ([1]; read-out: IC50): 1.4 µM

Cc1c(CC(=O)O)c(-c2ccccc2)nn1Cc1ccccc1S(=O)(=O)N1CCOCC1
inhibition [2]: < 40%
inhibition [3]: < 40%
IC50 ([1]; read-out: IC50): 0.089 µM

Cc1c(CC(=O)O)c(-c2ccncc2)nn1C(c1ccc(F)cc1)c1ccc(F)cc1
inhibition [2]: < 40%
inhibition [3]: < 40%
IC50 ([1]; read-out: IC50): 0.046 µM
T1/2 [17]: 30 min

Cc1c(CC(=O)O)c(-c2ccncc2)nn1Cc1ccccc1S(=O)(=O)c1ccccc1
IC50 ([1]; read-out: IC50): 0.004 µM
IC50 [24]: 0.066 µM

Cc1c(CC(=O)O)c(=O)[nH]n1Cc1ccccc1S(=O)(=O)c1ccccc1
inhibition [2]: < 40%
inhibition [3]: < 40%
